Measurements as given in ChEMBL document CHEMBL1275598, “In vitro activity of ceftaroline against community-associated methicillin-resistant, vancomycin-intermediate, vancomycin-resistant, and daptomycin-nonsusceptible Staphylococcus aureus isolates” (2010).
In brackets after ≈: the same amount, converted by molar mass. Several values for one entry are separate records, joined by “and”; a condition that tells them apart may be missing. Identical values can stand only once.

Assays:
Type in all cases: functional
Staphylococcus aureus [1] = assay: Antimicrobial activity against vancomycin intermediate Staphylococcus aureus NRS-404 expressing SCCmec type 2 element by microdilution method
Procedure, shortened: (§1)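 MIC by broth microdilution in cation-adjusted Mueller-Hinton broth, following CLSI guidelines; antibiotic powders reconstituted per CLSI. Read visually as the lowest drug concentration well with no visible growth. S. aureus ATCC 29213 and E. faecalis ATCC 29212 served as control strains. CA-MRSA: hospital patients culture-positive within 48 h of admission. DNSSA: patient blood isolates. VISA: obtained from the NARSA program.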

Staphylococcus aureus [2] = assay: Antimicrobial activity against vancomycin intermediate Staphylococcus aureus NRS-74 expressing SCCmec type 2 element by microdilution method; procedure, shortened: as §1
Staphylococcus aureus [3] = assay: Antimicrobial activity against vancomycin resistant Staphylococcus aureus VRS-8 expressing SCCmec element by microdilution method
Procedure, shortened: (§2)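 Broth microdilution per CLSI in cation-adjusted Mueller-Hinton broth. Antibiotic powders were reconstituted per CLSI. The MIC was read visually as the lowest drug concentration with no visible growth. S. aureus ATCC 29213 and E. faecalis ATCC 29212 served as control strains. VISA and VRSA isolates came from the NARSA program.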

Staphylococcus aureus [4] = assay: Antimicrobial activity against vancomycin resistant Staphylococcus aureus VRS-3 expressing SCCmec type 4 element by microdilution method; procedure, shortened: as §2
Staphylococcus aureus [5] = assay: Antimicrobial activity against vancomycin intermediate Staphylococcus aureus NRS-18 expressing SCCmec type 2 element by microdilution method; procedure, shortened: as §1
Staphylococcus aureus [6] = assay: Antimicrobial activity against vancomycin intermediate Staphylococcus aureus NRS-3 expressing SCCmec type 2 element by microdilution method; procedure, shortened: as §1
Staphylococcus aureus [7] = assay: Antimicrobial activity against vancomycin intermediate Staphylococcus aureus NRS-24 expressing SCCmec type 2 element by microdilution method; procedure, shortened: as §1
Staphylococcus aureus [8] = assay: Antimicrobial activity against vancomycin intermediate Staphylococcus aureus NRS-76 expressing SCCmec type 2 element by microdilution method; procedure, shortened: as §2
Staphylococcus aureus [9] = assay: Antimicrobial activity against vancomycin intermediate Staphylococcus aureus NRS-118 expressing SCCmec type 1 element by microdilution method; procedure, shortened: as §1
Staphylococcus aureus [10] = assay: Antimicrobial activity against community-acquired methicillin-resistant Staphylococcus aureus expressing SCCmec type 2 element by microdilution method; procedure, shortened: as §1
Staphylococcus aureus [11] = assay: Antimicrobial activity against vancomycin intermediate Staphylococcus aureus NRS-17 expressing SCCmec type 2 element by microdilution method; procedure, shortened: as §1
Staphylococcus aureus [12] = assay: Antimicrobial activity against vancomycin resistant Staphylococcus aureus VRS-1 expressing SCCmec type 2 element by microdilution method; procedure, shortened: as §2
Staphylococcus aureus [13] = assay: Antimicrobial activity against vancomycin intermediate Staphylococcus aureus NRS-73 expressing SCCmec type 4d element by microdilution method; procedure, shortened: as §1
Staphylococcus aureus [14] = assay: Bactericidal activity against community-acquired methicillin-resistant Staphylococcus aureus expressing SCCmec type 4a element assessed as antibiotic concentration that reduced the number of viable cells by =>99.9% by colony count method
Procedure, shortened: (§3)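 MBC per CLSI following microdilution in cation-adjusted Mueller-Hinton broth. Defined as the concentration giving ≥99.9% reduction in viable cells, judged from colony counts of the growth control well against Pearson rejection-value tables. CA-MRSA isolates were hospital patients' isolates with positive MRSA culture within 48 h of admission.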

Staphylococcus aureus [15] = assay: Antimicrobial activity against vancomycin resistant Staphylococcus aureus VRS-5 expressing SCCmec type 2 element by microdilution method; procedure, shortened: as §2
Staphylococcus aureus [16] = assay: Antimicrobial activity against vancomycin intermediate Staphylococcus aureus NRS-22 expressing SCCmec type 2 element by microdilution method; procedure, shortened: as §1
Staphylococcus aureus [17] = assay: Antimicrobial activity against vancomycin intermediate Staphylococcus aureus NRS-26 expressing SCCmec type 2 element by microdilution method; procedure, shortened: as §1
Staphylococcus aureus [18] = assay: Bactericidal activity against community-acquired methicillin-resistant Staphylococcus aureus assessed as antibiotic concentration that reduced the number of viable cells by =>99.9% by colony count method; procedure, shortened: as §3
Staphylococcus aureus [19] = assay: Antimicrobial activity against vancomycin intermediate Staphylococcus aureus NRS-27 expressing SCCmec type 2 element by microdilution method; procedure, shortened: as §1
Staphylococcus aureus [20] = assay: Antimicrobial activity against vancomycin resistant Staphylococcus aureus VRS-10 expressing SCCmec type 2 element by microdilution method; procedure, shortened: as §2
Staphylococcus aureus [21] = assay: Bactericidal activity against daptomycin-nonsusceptible Staphylococcus aureus assessed as antibiotic concentration that reduced the number of viable cells by =>99.9% by colony count method
Procedure, shortened: (§4)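 MBC per CLSI guidelines. It was taken as the antibiotic concentration giving ≥99.9% reduction in viable cells, based on colony counts from the growth control well and rejection values from Pearson's tables.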

Staphylococcus aureus [22] = assay: Antimicrobial activity against vancomycin resistant Staphylococcus aureus VRS-7 expressing SCCmec element by microdilution method; procedure, shortened: as §2
Staphylococcus aureus [23] = assay: Antimicrobial activity against vancomycin resistant Staphylococcus aureus VRS-6 expressing SCCmec type 2 element by microdilution method; procedure, shortened: as §2
Staphylococcus aureus [24] = assay: Antimicrobial activity against methicillin-resistant Staphylococcus aureus
Staphylococcus aureus [25] = assay: Antimicrobial activity against vancomycin resistant Staphylococcus aureus VRS-9 expressing SCCmec type 2 element by microdilution method; procedure, shortened: as §2
Staphylococcus aureus [26] = assay: Antimicrobial activity against vancomycin-intermediate Staphylococcus aureus by microdilution method; procedure, shortened: as §2
Staphylococcus aureus [27] = assay: Antimicrobial activity against vancomycin intermediate Staphylococcus aureus NRS-19 expressing SCCmec type 2 element by microdilution method; procedure, shortened: as §1
Staphylococcus aureus [28] = assay: Antimicrobial activity against community-acquired methicillin-resistant Staphylococcus aureus expressing SCCmec type 4a element by microdilution method; procedure, shortened: as §1
Staphylococcus aureus [29] = assay: Antimicrobial activity against vancomycin intermediate Staphylococcus aureus NRS-126 expressing SCCmec type 2 element by microdilution method; procedure, shortened: as §1
Staphylococcus aureus [30] = assay: Antimicrobial activity against community-acquired methicillin-resistant Staphylococcus aureus expressing SCCmec type 4 element by microdilution method; procedure, shortened: as §1
Staphylococcus aureus [31] = assay: Antimicrobial activity against vancomycin resistant Staphylococcus aureus VRS-4 expressing SCCmec type 4 element by microdilution method; procedure, shortened: as §2
Staphylococcus aureus [32] = assay: Antimicrobial activity against community-acquired methicillin-resistant Staphylococcus aureus by microdilution method; procedure, shortened: as §1
Staphylococcus aureus [33] = assay: Antimicrobial activity against vancomycin intermediate Staphylococcus aureus NRS-68 expressing SCCmec type 2 element by microdilution method; procedure, shortened: as §1
Staphylococcus aureus [34] = assay: Antimicrobial activity against vancomycin intermediate Staphylococcus aureus NRS-403 expressing SCCmec type 2 element by microdilution method; procedure, shortened: as §1
Staphylococcus aureus [35] = assay: Antimicrobial activity against vancomycin intermediate Staphylococcus aureus NRS-4 expressing SCCmec type 2 element by microdilution method; procedure, shortened: as §1
Staphylococcus aureus [36] = assay: Antimicrobial activity against vancomycin-resistant Staphylococcus aureus by microdilution method; procedure, shortened: as §2
Staphylococcus aureus [37] = assay: Bactericidal activity against community-acquired methicillin-resistant Staphylococcus aureus expressing SCCmec type 4 element assessed as antibiotic concentration that reduced the number of viable cells by =>99.9% by colony count method; procedure, shortened: as §3
Staphylococcus aureus [38] = assay: Antimicrobial activity against vancomycin resistant Staphylococcus aureus VRS-2 expressing SCCmec type 2 element by microdilution method; procedure, shortened: as §2
Staphylococcus aureus [39] = assay: Bactericidal activity against vancomycin-resistant Staphylococcus aureus assessed as antibiotic concentration that reduced the number of viable cells by =>99.9% by colony count method; procedure, shortened: as §3
Staphylococcus aureus [40] = assay: Antimicrobial activity against daptomycin-nonsusceptible Staphylococcus aureus by microdilution method; procedure, shortened: as §1
Staphylococcus aureus [41] = assay: Antimicrobial activity against vancomycin intermediate Staphylococcus aureus NRS-23 expressing SCCmec type 2 element by microdilution method; procedure, shortened: as §1
Staphylococcus aureus [42] = assay: Antimicrobial activity against vancomycin intermediate Staphylococcus aureus NRS-51 expressing SCCmec type 2 element by microdilution method; procedure, shortened: as §1
Staphylococcus aureus [43] = assay: Antimicrobial activity against vancomycin intermediate Staphylococcus aureus NRS-402 expressing SCCmec type 2 element by microdilution method; procedure, shortened: as §1
Staphylococcus aureus [44] = assay: Bactericidal activity against vancomycin-intermediate Staphylococcus aureus assessed as antibiotic concentration that reduced the number of viable cells by =>99.9% by colony count method; procedure, shortened: as §4

CCO/N=C(\C(=O)N[C@@H]1C(=O)N2C(C(=O)[O-])=C(Sc3nc(-c4cc[n+](C)cc4)cs3)CS[C@H]12)c1nsc(NP(=O)(O)O)n1 [CEFTAROLINE FOSAMIL]
MIC (Staphylococcus aureus [1]): 0.5 µg/mL (≈ 0.73 µM)
MIC (Staphylococcus aureus [2]): 0.25 µg/mL (≈ 0.365 µM)
MIC (Staphylococcus aureus [3]): 0.12 µg/mL (≈ 0.175 µM)
MIC (Staphylococcus aureus [4]): 0.5 µg/mL (≈ 0.73 µM)
MIC (Staphylococcus aureus [5]): 0.5 µg/mL (≈ 0.73 µM)
MIC (Staphylococcus aureus [6]): 1 µg/mL (≈ 1.46 µM)
MIC (Staphylococcus aureus [7]): 0.5 µg/mL (≈ 0.73 µM)
MIC (Staphylococcus aureus [8]): 0.25 µg/mL (≈ 0.365 µM)
MIC (Staphylococcus aureus [9]): 1 µg/mL (≈ 1.46 µM)
MIC90 (Staphylococcus aureus [10]): 1 µg/mL (≈ 1.46 µM)
MIC (Staphylococcus aureus [11]): 0.5 µg/mL (≈ 0.73 µM)
MIC (Staphylococcus aureus [12]): 1 µg/mL (≈ 1.46 µM)
MIC (Staphylococcus aureus [13]): 0.5 µg/mL (≈ 0.73 µM)
MBC90 (Staphylococcus aureus [14]): 0.5 µg/mL (≈ 0.73 µM)
MIC (Staphylococcus aureus [15]): 0.5 µg/mL (≈ 0.73 µM)
MIC (Staphylococcus aureus [16]): 0.5 µg/mL (≈ 0.73 µM)
MIC (Staphylococcus aureus [17]): 0.25 µg/mL (≈ 0.365 µM)
MBC50 (Staphylococcus aureus [18]): 0.5 µg/mL (≈ 0.73 µM)
MBC (Staphylococcus aureus [18]; Staphylococcus aureus): 0.25 µg/mL (≈ 0.365 µM)
MIC (Staphylococcus aureus [19]): 0.5 µg/mL (≈ 0.73 µM)
MIC (Staphylococcus aureus [20]): 0.5 µg/mL (≈ 0.73 µM)
MBC (Staphylococcus aureus [21]): 0.74 µg/mL and 0.25 µg/mL
MBC50 (Staphylococcus aureus [21]): 1 µg/mL (≈ 1.46 µM)
MIC (Staphylococcus aureus [22]): 0.12 µg/mL (≈ 0.175 µM)
MIC (Staphylococcus aureus [23]): 0.5 µg/mL (≈ 0.73 µM)
MIC (Staphylococcus aureus [24]): 0.12 µg/mL (≈ 0.175 µM)
MIC (Staphylococcus aureus [25]): 0.25 µg/mL (≈ 0.365 µM)
MIC50 (Staphylococcus aureus [26]): 0.5 µg/mL (≈ 0.73 µM)
MIC90 (Staphylococcus aureus [26]): 1 µg/mL (≈ 1.46 µM)
MIC (Staphylococcus aureus [27]): 0.5 µg/mL (≈ 0.73 µM)
MIC90 (Staphylococcus aureus [28]): 0.5 µg/mL (≈ 0.73 µM)
MIC (Staphylococcus aureus [29]): 1 µg/mL (≈ 1.46 µM)
MIC90 (Staphylococcus aureus [30]): 0.25 µg/mL (≈ 0.365 µM)
MIC (Staphylococcus aureus [31]): 0.5 µg/mL (≈ 0.73 µM)
MIC50 (Staphylococcus aureus [32]): 0.5 µg/mL (≈ 0.73 µM)
MIC90 (Staphylococcus aureus [32]): 1 µg/mL (≈ 1.46 µM)
MIC (Staphylococcus aureus [33]): 0.5 µg/mL (≈ 0.73 µM)
MIC (Staphylococcus aureus [34]): 0.5 µg/mL (≈ 0.73 µM)
MIC (Staphylococcus aureus [35]): 0.5 µg/mL (≈ 0.73 µM)
MIC50 (Staphylococcus aureus [36]): 0.5 µg/mL (≈ 0.73 µM)
MIC90 (Staphylococcus aureus [36]): 0.5 µg/mL (≈ 0.73 µM)
MBC90 (Staphylococcus aureus [37]): 0.5 µg/mL (≈ 0.73 µM)
MIC (Staphylococcus aureus [38]): 0.5 µg/mL (≈ 0.73 µM)
MBC50 (Staphylococcus aureus [39]): 0.5 µg/mL (≈ 0.73 µM)
MBC (Staphylococcus aureus [39]; Staphylococcus aureus): 0.12 µg/mL (≈ 0.175 µM)
MIC (Staphylococcus aureus [40]): 0.55 µg/mL and 0.25 µg/mL
MIC50 (Staphylococcus aureus [40]; Staphylococcus aureus): 0.5 µg/mL (≈ 0.73 µM)
MIC (Staphylococcus aureus [41]): 0.5 µg/mL (≈ 0.73 µM)
MIC (Staphylococcus aureus [42]): 1 µg/mL (≈ 1.46 µM)
MIC (Staphylococcus aureus [43]): 0.5 µg/mL (≈ 0.73 µM)
MBC50 (Staphylococcus aureus [44]): 1 µg/mL (≈ 1.46 µM)
MBC90 (Staphylococcus aureus [44]): 1 µg/mL (≈ 1.46 µM)
MBC (Staphylococcus aureus [44]; Staphylococcus aureus): 0.5 µg/mL (≈ 0.73 µM)
